An excerpt weighted towards active compounds, which were near 3.8% of everything screened.
RAM network inh: blocks the yeast RAM network. S. cerevisiae dse1pr::URA3 reporter, 5-FOA growth OD615, 2 d; analog-sensitive cbk1-as2 kinase mutant strain. inhibition, % at 50 µM. 1.8% of 190,000 active. AID 868;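 active = inhibition above a set limit, 3 SD over mean compound inhibition, cut at about 8.4% in these data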;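 also: inhibition rescues growth on 5-FOA so higher OD means more RAM inhibition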
Measles CPE: protection of cells from measles virus; Measles virus-infected cells, CPE protection, absorbance; protection (pct of control), % at 4 µM; 1.5% of 140,000 active; in the data active = protection mostly above about 24%, no sharp cut-off; inactive = mostly below about 26%
sdo1 growth: restores growth of sdo1-depleted yeast. S. cerevisiae sdo1-depleted JHY4D growth rescue, OD600 30 h; stronger effect = higher value; pdr5 snq2 efflux-pump mutant strain. 0.21% of 140,000 active. z-score at 10 µM;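 active = z-score above 3 at both the 24 hr and the 30 hr optical density reads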
Yeast lifespan up: yeast lifespan extension | 0.68% of 130,000 active | S. cerevisiae growth with nicotinamide, OD615; deaD strain in restrictive glucose medium | AID 775 | inhibition of the nicotinamide effect, % at 10 µM;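 active = inhibition above a set limit, placed 3 SD over the median of all compounds, cut at about 26% in these data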
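Assay system: DeaD-strain S. cerevisiae. Medium: CSMM-D glucose medium, restrictive. Reagent: nicotinamide, 1.5 mM, co-present with compound. Compound: 10 µM single point, 0.25% DMSO. Schedule: culture preincubation 4 h, compound exposure 48 h, both 30 °C. Detection: absorbance at 615 nm.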
BB579 growth dn: reduces growth of yeast BB579 in restrictive medium | S. cerevisiae BB579 growth, OD615, 48 h | inhibition, % at 10 µM | 0.51% of 140,000 active;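 active = inhibition above a set limit, 3 SD over the mean compound inhibition, cut at about 44% in these data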
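controls = amphotericin B 10 µg/mL, positive | assay system = DeaD yeast strain BB579 | schedule = 48 h compound exposure at 30 °C after 4 h preincubation | detection = OD615 turbidity measurement | medium = restrictive CSMM-D medium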
Numbers stand for hits; n = inactive; x = no result shown.

SMILES	RAM network inh	Measles CPE	sdo1 growth	Yeast lifespan up	BB579 growth dn
COc1ccccc1/C=C(/C(=O)OCC(=O)NCc1ccccc1)c1ccccc1	10	n	n	n	n
CCCN(CC(=O)Nc1ccc(Cl)cc1Cl)C(=O)/C=C/c1cc(OC)ccc1OC	11	n	n	n	n
O=C(Nc1ccc(Cl)cc1)OCc1cc(-c2ccccc2Cl)on1	n	n	n	n	n
CCC(C)Cn1c(S(=O)(=O)O)nc2ccccc21 (stereo not given)	n	50	n	n	n
Cc1cccc(C)c1N(Cc1ccccc1F)S(C)(=O)=O	n	x	x	x	x
COC(=O)c1sc(=S)n(-c2cc(F)ccc2F)c1N	n	n	n	n	n
CCn1c(CNC(=O)COc2ccc(C(C)C)cc2)nnc1SCC(=O)Nc1cc(F)ccc1C	n	n	n	n	n
C/C(=N\NC(=O)C1CC1)c1cccs1	n	n	n	27	n
CCC(C)NC(=O)Cn1nc([N+](=O)[O-])c(Cl)c1C (stereo not given)	n	n	n	n	n
Cc1ccc(CC2CC(=O)N(CCc3ccc4c(c3)OCO4)C2=O)cc1 (stereo not given)	n	n	n	n	n
Cc1cccc(C(CC(=O)NCc2ccco2)c2ccccc2)c1O (stereo not given)	n	x	x	x	x
COc1ccc(N(CC(=O)NN=C2CCCCCCC2)S(=O)(=O)c2ccccc2)cc1	n	n	n	n	n
COc1ccc(N2CCN(C(=O)c3ccc(NS(=O)(=O)c4cccc(F)c4)cc3)CC2)cc1	n	19	n	n	n
O=C(OCc1ccc2c(c1)OCO2)c1cccc(S(=O)(=O)N2CCCCC2)c1	8.6	n	n	n	n
Cc1cccc(/C(N)=N/OC(=O)c2ccc(F)cc2)c1	n	n	n	n	95
COc1ccc(/C=N/NC(=O)CNC(=O)C2COc3ccccc3O2)cc1OC (stereo not given)	n	n	n	n	n
CCc1c(C)nc(SCC(=O)Nc2nc(-c3ccc(OC)cc3)cs2)[nH]c1=O	11	x	x	x	x
Cc1ccc(C(=O)N(Cc2cccnc2)Cc2cc3cc(C)ccc3n3nnnc23)cc1	n	x	x	x	x
O=C(NCc1ccc(Cl)cc1)C(=O)NCC1OCCN1C(=O)c1ccc(Cl)cc1 (stereo not given)	n	x	x	x	x
CCCn1c(=O)c(C(=O)NCc2ccncc2)c(O)c2ccccc21	n	n	n	28	n
COc1ccc(C(=O)NC2CCCCCC2)cc1S(=O)(=O)Nc1ccc(Br)cc1	n	32	n	n	n
COCCNc1nnc(SCC(=O)c2c[nH]c3ccccc23)s1	n	n	n	n	n
COc1ccccc1NC(=O)C1=C(C)NC2=C(C(=O)CC(c3ccc(OC)c(OC)c3)C2)C1c1coc2ccccc2c1=O (stereo not given)	9.8	n	n	n	n
COc1ccc(OC)c(C2C(C(C)=O)=C(O)C(=O)N2Cc2cccnc2)c1 (stereo not given)	n	n	n	82	n
CCOc1cc(/C=N/NC(N)=O)cc(Br)c1OCC(=O)Nc1ccccc1C	n	n	n	n	n
SMILES	RAM network inh	Measles CPE	sdo1 growth	Yeast lifespan up	BB579 growth dn
Cc1cc(N=Cc2c(O)ccc3cc(Br)ccc23)no1	n	n	n	n	n
CCCSc1nc(N2CCCC2)c2c(c1C#N)CC(C)(C)OC2	8.5	n	n	n	n
Cc1ccc(OCC(=O)Nc2ccc(CN3CCCCC3)cc2)c(C)c1	n	x	x	x	x
CCOC(=O)C1=C(O)/C(=C/c2ccc(OCC(=O)O)c(OCC)c2)SC1=Nc1ccc(C)cc1	n	x	x	x	x
N#Cc1nc(-c2ccc(OCc3ccccc3)cc2)oc1N1CCC(C(N)=O)CC1	8.6	n	n	n	n
COc1ccc2c(c1)O[C@@H](c1ccc3c(c1)OCO3)[C@H](OC(=O)Nc1cc(OC)c(OC)c(OC)c1)C2=O	n	n	n	n	n
COc1ccc(Br)cc1C(=O)N/N=C/c1ccc2c(c1)n(C)c(=O)n2C	n	37	n	n	n
Oc1ccc(N=Nc2cccc(Cl)c2)cc1C=Nc1ccc(N2CCOCC2)cc1	n	n	n	n	79
O=C(NNC(=S)Nc1ccc(F)c(Cl)c1)c1ccccc1Br	n	x	x	x	x
COc1cccc(Oc2cn[nH]c2-c2ccc(OC)cc2O)c1	n	n	n	n	n
CCN1CCc2c(C#N)c(N3CCCCC3)nc(NCc3ccccc3)c2C1	n	n	n	n	n
CCN=C1S/C(=C\c2ccc(N3CCOCC3)cc2C)C(=O)N1CC	10	n	n	n	n
CS(=O)(=O)Nc1cccc(C(=O)CC2(O)C(=O)Nc3ccc(Br)cc32)c1 (stereo not given)	n	34	n	n	n
CCCn1c(C)cc(C(=O)COc2ccc(C)nc2[N+](=O)[O-])c1C	n	n	n	n	n
CCOc1ccc(NC(=O)COC(=O)C2(C)CC2(Cl)Cl)c([N+](=O)[O-])c1 (stereo not given)	9.1	x	x	x	x
Cc1ccnc(NC2(C(F)(F)F)N=C(c3ccccc3)NC2=O)c1 (stereo not given)	n	n	n	n	n
CCOc1ccc(/C=C/C(=O)NCCc2ccc(OC)c(OC)c2)cc1	n	n	n	n	n
CCOC(=O)CNNC(=O)Nc1ccc(Cl)c(Cl)c1	n	21	n	n	n
CC1=CN2C(=N)/C(=C/c3ccc([N+](=O)[O-])o3)C(=O)N=C2S1	n	n	n	33	n
[O-][N+]1=C(c2cccs2)CN(O)C1	n	34	n	n	n
COc1ccc(C(NC(=O)c2ccc(F)cc2)c2ccccc2)cc1 (stereo not given)	n	n	n	n	n
CCOC(=O)c1cnc(SC)nc1Oc1cccc(NS(=O)(=O)c2ccc(Cl)cc2)c1	9.2	n	n	n	n
O=C(CCl)c1ccc(Cc2ncc(C(F)(F)F)cc2Cl)s1	n	n	n	68	n
O=c1c2ccc([N+](=O)[O-])cc2ncn1Cc1ccccc1C(F)(F)F	n	x	x	x	x
Cn1cc(S(=O)(=O)NCc2ccco2)c(=O)n(C)c1=O	n	n	n	n	n
SMILES	RAM network inh	Measles CPE	sdo1 growth	Yeast lifespan up	BB579 growth dn
Cc1ccc(N(CC(N)=O)C2SC(=O)N(Cc3ccccc3)C2=O)cc1 (stereo not given)	9.4	n	n	n	n
Cc1nc(N2CCOCC2)c2oc3ccccc3c2n1	n	n	n	n	n
CC(C)(C)C(=O)Nc1nc2c(c(=O)[nH]1)CCCC2	n	x	x	x	x
C/C(=N\Nc1nc2c(s1)CCCC2)c1ccccc1	n	n	n	n	63
CCO[C@H]1OC(C(=O)Nc2ccccc2)=C[C@@H](c2ccc(C(F)(F)F)cc2)[C@@H]1CCCO	9.0	x	x	x	x
N#Cc1c(N)nc2c3c(sc(=N)c2c1N)NC(=O)CC3c1c(F)cccc1Cl (stereo not given)	8.8	n	n	n	n
COc1ccc2nc(NC(=S)N(C)C)sc2c1	n	n	n	n	65
COc1ccc(OC)c(C2C3=C(CC(C)(C)CC3=O)Nc3nnnn32)c1 (stereo not given)	n	31	n	n	n
CCCCCCCCCC(=O)NNC(=O)c1c(O)c2ccccc2n(CC)c1=O	10	x	x	x	x
COc1ccc2c(c1OC)C(=O)OC2Nc1ncccc1C (stereo not given)	n	n	n	n	n
O=C(/C=C/c1ccc(Cl)c([N+](=O)[O-])c1)Nc1cccnc1	n	44	n	n	n
CCCCCCCCNC(=O)c1ccc(C)cc1	n	x	x	x	x
CC(=O)c1cccc(S(=O)(=O)NCC(c2ccco2)N2CCCCC2)c1 (stereo not given)	n	n	n	n	n

Bioassay records deposited in PubChem by several laboratories.
